Assay outcomes: PubChem BioAssay, Johns Hopkins Ion Channel Center
Rows were chosen to be rich in hits. Some 3.5% of all compounds tested hit in one or more screens of this group.
MrgX1 antagonist – antagonists of human MrgX1 receptor, primary screen, HEK293 cells, Fluo-4 calcium flux. BAM8-22 antagonism; stronger effect = lower value. B-score at 10 µM. 1.3% of 310,000 active. Mas-related G-protein coupled receptor member X1 (Homo sapiens), Q96LB2;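 active = calcium-response B-score plate-corrected more than 3 library SD below zero, starting fluorescence within 5 deviations, no agonist response on first addition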;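 note: peak minus trough fluorescence over baseline after final BAM8-22 challenge near maximal dose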
Target sequence (Q96LB2 whole entry, looked up): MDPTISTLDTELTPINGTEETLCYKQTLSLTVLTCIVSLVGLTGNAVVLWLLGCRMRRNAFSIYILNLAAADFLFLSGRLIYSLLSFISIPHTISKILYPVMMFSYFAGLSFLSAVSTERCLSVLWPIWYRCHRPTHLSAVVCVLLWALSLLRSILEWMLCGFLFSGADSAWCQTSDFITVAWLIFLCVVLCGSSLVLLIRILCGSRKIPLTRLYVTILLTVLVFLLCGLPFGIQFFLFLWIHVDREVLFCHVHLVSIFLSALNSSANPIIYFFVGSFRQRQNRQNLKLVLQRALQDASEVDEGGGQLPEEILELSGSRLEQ
RGS4 pot – RGS4 potentiators or activators, primary screen, cell-based, HEK293 M3R inducible RGS4, calcium flux; carbachol calcium flux Fluo4; stronger effect = lower value; B-score at 10 µM; 0.92% of 310,000 active; AID 463111, 2010;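 active = B-score of the integrated calcium signal more than 4 SD below the library mean, with starting fluorescence not abnormally high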;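 note: negative B-score means reduced calcium response which marks RGS4 activation or potentiation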
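Material: Inducible-RGS4 HEK293 cells carrying M3 receptor; also added: carbachol at ECmax as muscarinic agonist stimulus; incubation: compound preincubation 20 min at room temperature before agonist; signal: Fluo4-AM (2 µM) calcium-flux fluorescence, kinetic read; measure: integrated calcium ratio converted to B score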
MrgX1 allo act – positive allosteric modulators of MrgX1, primary screen, HEK293 cells, Fluo-4 calcium flux; B-score at 10 µM; FDSS; stronger effect = higher value; Mas-related G-protein coupled receptor member X1 (Homo sapiens), Q96LB2; 0.63% of 310,000 active;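 active = plate-corrected calcium response at least 3 library SD above typical, normal starting fluorescence, not activating the receptor alone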;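 note: compound read alongside a low EC10 to EC30 dose of BAM8-22 agonist; peak minus trough fluorescence over baseline measured at the second addition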
MrgX1 agonist – agonists of human MrgX1 receptor, primary screen, HEK293 cells, Fluo-4 calcium flux | Fluo-4 calcium fluorescence, agonist mode; stronger effect = higher value | B-score at 10 µM | 0.44% of 310,000 active | AID 588627, 2011;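 active = calcium response B-score plate-corrected fluorescence ratio at least 3 library SD, with starting fluorescence B-score inside 5 SD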
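times = overnight plating, then 30 min 37 °C plus 30 min room-temperature dye loading | assay system = stable human MrgX1 HEK293 cell line | input = fifteen thousand cells per well | signal = kinetic calcium dye fluorescence, Fluo-4 NW | dosing = compound delivered in addition one of three | read-out = B-scored fluorescence response ratio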
RGS4 block – RGS4 inhibitors, primary screen, cell-based, HEK293 M3R inducible RGS4, calcium flux; Regulator of G-protein signaling 4 (Homo sapiens), P49798; Fluo-4 calcium flux; stronger effect = higher value; triggered by carbachol at its EC20; B-score at 10 µM; 0.45% of 310,000 active; AID 463165, 2010;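 active = B-score, a plate-corrected calcium signal, over three deviations above library mean, with baseline fluorescence within five deviations of library mean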;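 note: RGS4 expression induced by doxycycline in cells with stable M3 receptor; B-score is computed from the integrated fluorescence ratio over baseline after carbachol; higher B-score means a larger calcium signal and so more RGS4 inhibition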
Target sequence (P49798 whole entry, looked up): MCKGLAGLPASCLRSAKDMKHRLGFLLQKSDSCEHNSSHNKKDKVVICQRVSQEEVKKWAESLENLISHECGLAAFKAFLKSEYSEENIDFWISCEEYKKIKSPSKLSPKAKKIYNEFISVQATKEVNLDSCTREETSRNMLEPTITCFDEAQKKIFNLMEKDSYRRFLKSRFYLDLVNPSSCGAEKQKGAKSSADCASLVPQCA
MrgX1 ant reconf – MrgX1 receptor antagonists, duplicate retest, confirmation, HEK293 cells, Fluo-4 calcium flux; 19% of 2,300 active; BAM8-22 calcium flux; stronger effect = lower value; shares compounds with MrgX1 antagonist; AID 602420, 2012; remaining BAM8-22 calcium response % of control (stronger effect = lower value), % at 10 µM;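 active = remaining agonist calcium response no higher than 100% minus 3 SD of agonist-only control wells, with starting fluorescence near control levels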;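 note: agonist BAM8-22 given at a near maximal EC90 to ECmax level; peak minus minimum fluorescence divided by baseline after agonist addition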
HEK293 Ca flux – nonspecific calcium signal in parental HEK293, confirmation, counter-screen for MrgX1 antagonist project, parental HEK293 cells, Fluo-4 calcium flux; shares compounds with MrgX1 antagonist; Fluo-4 calcium fluorescence, FDSS; fluorescence ratio F(max-min)/F0 at 10 µM; 2% of 4,000 active; AID 624111, 2012;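 active = duplicate-averaged calcium fluorescence ratio at least three times the standard deviation of buffer wells, a nonspecific response in parental cells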
HEK293 Ca counter – calcium response in parental HEK293 cells, primary screen, counter-screen for MrgX1 allosteric activator project, cell-based, Fluo-4 calcium flux, duplicate; shares compounds with MrgX1 antagonist; Fluo-4 fluorescence ratio; stronger effect = higher value; fluorescence ratio F(max-min)/F0 at 10 µM; 0.4% of 4,000 active; AID 624114, 2012;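 active = calcium fluorescence ratio, averaged over duplicates, at least 3 SD of the buffer-well ratio, meaning a nonspecific response in receptor-free cells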;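 note: untransfected parental HEK293 lacking MrgX1 used as counterscreen for MrgX1 allosteric activators; fluorescence change taken during the second addition on a kinetic imager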
HEK293 Ca cntr2 – calcium response in parental HEK293 cells, primary screen, counter-screen for MrgX1 agonist project, cell-based, Fluo-4 calcium flux, duplicate, agonist mode. shares compounds with MrgX1 antagonist. Fluo-4 calcium fluorescence (FDSS); stronger effect = higher value. AID 624115, 2012. fluorescence ratio F(max-min)/F0 at 10 µM. 8.7% of 4,000 active;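 active = calcium fluorescence ratio at least three times the spread of buffer wells, meaning a non-specific response in parental cells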
* hit, by the source's call; i = inactive; x = not tested or not shown.

SMILES	MrgX1 antagonist	RGS4 pot	MrgX1 allo act	MrgX1 agonist	RGS4 block	MrgX1 ant reconf	HEK293 Ca flux	HEK293 Ca counter	HEK293 Ca cntr2
COC(=O)N/N=C/c1cc(Br)ccc1O	i	i	i	i	i	x	x	x	x
COc1ccccc1NC(=O)COC(=O)Cc1c[nH]c2ccccc12	i	i	i	i	i	x	x	x	x
S=C(NCCc1c[nH]c2ccccc12)NC1CCCCC1	i	i	i	i	i	x	x	x	x
NC(=O)c1ccsc1NC(=O)c1coc2ccccc2c1=O	i	i	i	i	i	x	x	x	x
CCN1CCN(C(=S)Nc2ccc3nc(N4CCN(CC)CC4)cc(C)c3c2)CC1	-4.95*	i	i	i	i	i	i	i	i
CCOCCOC(=O)C(C)Oc1ccc(Oc2ncc(Cl)cc2Cl)cc1 (stereo not given)	i	i	i	i	i	x	x	x	x
CCN1C(=O)c2cccc3c(S(=O)(=O)Nc4ccccc4)ccc1c23	-6.86*	i	i	i	i	i	i	i	i
CSc1nnc(C)c(/C=C/Nc2ccc(F)cc2F)n1	i	i	i	i	i	x	x	x	x
COc1ccc(-n2nc3c(c2NC(=O)COc2cccc(OC)c2)CS(=O)(=O)C3)cc1	-7.52*	i	i	i	i	i	i	i	i
CCc1cc(OCCOCCN(C)C)ccc1Cl	i	i	i	i	i	x	x	x	x
CC(C)NC(=O)NC(=O)COc1ncnc2sccc12	-4.89*	i	i	i	i	i	i	i	i
COc1ccc(S(=O)(=O)N(CCc2ccccc2)CC(N)=O)cc1	-5.44*	i	i	i	i	i	i	i	i
CCCSc1nc2c(c(=O)[nH]c(=O)n2C)n1Cc1ccccc1	i	i	i	i	i	x	x	x	x
CC(CC(=O)Nc1nc2ccccc2[nH]1)n1ccnc1 (stereo not given)	i	i	i	i	i	x	x	x	x
CC1(C)CC(=O)C/C(=N/NC(=O)COc2ccc(Cl)cc2Cl)C1	i	i	i	i	i	x	x	x	x
COc1ccc(Nc2nc(NCCO)nc(N3CCCC3)n2)cc1	-5.52*	i	i	i	i	i	i	i	i
COc1ccc(NC(=S)N(CCCN2CCCC2)Cc2ccco2)cc1	i	i	i	i	i	x	x	x	x
CCN1C(=O)C(CC(=O)NCc2ccc(Cl)cc2)N(CC)C1=O (stereo not given)	-5.09*	i	i	i	i	i	i	i	i
CCc1c(C)sc(NC(=O)c2ccoc2C)c1C(N)=O	-5.95*	i	i	i	i	i	i	i	i
CCn1c(SCC(=O)N2CCCCC2C)nnc1-c1ccco1 (stereo not given)	i	i	i	i	i	x	x	x	x
